GalR3 antagonist = GalR3 antagonists in HEK293 cells, primary screen, cell-based, fluorescence readout; 360,000 tested, 0.44% active; Galanin receptor type 3 (Homo sapiens), O60755; HEK293 GalR3-CNG cAMP membrane potential fluorescence; galR3 body fused to GalR1 C-terminus; inhibition, % at 3 µM;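 active = inhibition above the screen-wide average plus 3 SD, cut at about 13% in these data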;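 note: forskolin and galanin both at EC90 stimulate the cells; cAMP rise reported by CNG channel membrane potential dye signal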
Target sequence (O60755 1-299 limits assumed): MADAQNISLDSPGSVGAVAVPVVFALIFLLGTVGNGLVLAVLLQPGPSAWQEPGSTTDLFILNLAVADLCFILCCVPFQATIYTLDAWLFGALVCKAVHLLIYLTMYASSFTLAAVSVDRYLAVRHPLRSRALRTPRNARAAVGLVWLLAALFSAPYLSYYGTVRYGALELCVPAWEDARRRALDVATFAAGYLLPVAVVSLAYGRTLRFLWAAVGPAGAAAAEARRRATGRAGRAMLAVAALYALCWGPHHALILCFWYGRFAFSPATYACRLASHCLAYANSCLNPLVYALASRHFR
Gli-Sufu antag = Gli-Sufu pathway antagonists, primary screen, luciferase luminescence, Sufu-KO-LIGHT cells, uHTS. Sufu-KO-LIGHT fibroblasts, Gli luciferase reporter luminescence. inhibition, % at 5 µM. 340,000 tested, 0.74% active. AID 588413, 2011;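 active = inhibition above about 55%, limit read from the data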
NR2E3 ag-1 = inhibitors of NR2E3-RetCOR corepressor binding, primary screen, NR2E3 agonist project, biochemical, TR-FRET, GST-NR2E3, biotin-RetCOR | 1536-well | Photoreceptor-specific nuclear receptor (Homo sapiens), Q9Y5X4 | 320,000 tested, 0.12% active | inhibition of corepressor binding, % at 4.78 µM;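 active = percent inhibition above the cutoff of mean plus 3 SD of all tested compounds, set per screening campaign, cut at about 20% in these data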
Target sequence (Q9Y5X4 whole entry, looked up): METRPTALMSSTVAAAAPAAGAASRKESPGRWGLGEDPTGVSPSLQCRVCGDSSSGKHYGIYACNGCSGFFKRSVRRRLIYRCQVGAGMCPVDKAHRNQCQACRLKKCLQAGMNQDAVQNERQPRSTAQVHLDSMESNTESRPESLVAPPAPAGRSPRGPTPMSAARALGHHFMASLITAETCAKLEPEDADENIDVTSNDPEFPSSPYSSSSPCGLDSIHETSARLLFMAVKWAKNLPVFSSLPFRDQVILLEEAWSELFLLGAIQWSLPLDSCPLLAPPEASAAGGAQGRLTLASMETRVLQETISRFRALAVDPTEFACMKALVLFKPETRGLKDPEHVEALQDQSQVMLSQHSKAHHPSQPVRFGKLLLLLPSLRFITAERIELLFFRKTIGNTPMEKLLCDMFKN
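Assay system: NR2E3–RetCOR corepressor complex. Quantity: 1.35 nM GST-NR2E3. Buffer or medium: pH 7.5 Tris-based buffer. Reagent: biotinylated RetCOR corepressor at 7 nM final. Schedule: 5 h at 4 °C. Detection: TR-FRET, emission read at 617 and 671 nm. Replicates: one well per compound, singlicate testing.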
NR2E3 ag-2 = NR2E3 agonists in two-hybrid cells, primary screen, cell-based, luminescence, CHO-S, Gal4-NCOR/VP16-NR2E3. luciferase. AID 602229, 2012. inhibition of corepressor binding, % at 3.98 µM. 360,000 tested, 0.35% active. Photoreceptor-specific nuclear receptor (Homo sapiens), Q9Y5X4;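 active = inhibition above the mean of all tested compounds plus 3 SD, cut at about 70% in these data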;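 note: higher means lower luciferase signal from less NR2E3 corepressor binding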
697 NFkB inh = inhibitors of PMA/ionomycin-induced NF-kB reporter, 697 cells, primary screen, B-cell NF-kB inhibitor project, cell-based, luminescence, uHTS. 697 B-cell NF-kB luciferase reporter, 16 h. inhibition, % at 4 µM. 330,000 tested, 0.33% active. AID 435022, 2010; in the data active = inhibition above about 35%
Jurkat NFkB inh = inhibitors of induced NF-kB luciferase reporter, primary screen, TCR NF-kB activation inhibitor project, cell-based, luminescence, uHTS; inhibition, % at 4 µM; 330,000 tested, 0.53% active; Jurkat, PMA/ionomycin-induced NF-kB luciferase reporter; in the data active = inhibition above about 50%
Gli antag conf = Gli-SUFU pathway antagonists, confirmation, single concentration, luciferase luminescence, Sufu-KO-LIGHT cells; inhibition, % at 5 µM; Gli luciferase reporter; shares compounds with Gli-Sufu antag; AID 602428, 2012; 2,500 tested, 40% active;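 active = mean inhibition at 5 µM reaching about 45%, limit read from the data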
SufuKO cytotox = cytotoxicity in Sufu-KO-LIGHT cells, confirmation, cytotoxicity control for Gli-SUFU antagonist project, cell-based, ATP luminescence, single concentration. shares compounds with Gli-Sufu antag. cytotoxicity, % at 5 µM. 2,500 tested, 32% active;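 active = mean cytotoxicity at 5 µM above about 25%, limit read from the data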;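 note: cells exposed to compound overnight for roughly 16 to 18 hours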
Wnt3a cs = Wnt3a reporter signal inhibition, confirmation, counter-screen for Gli-SUFU antagonist project, Wnt-LIGHT cells, luminescence, single concentration | shares compounds with Gli-Sufu antag | Wnt3a-driven luciferase reporter | inhibition, % at 6.25 µM | 2,500 tested, 20% active | AID 651995, 2013;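 active = mean inhibition above about 25%, limit read from the data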
Large screens that a line does not name were inactive (follow-up assays come after a bar, where shown). Sampled rows, rich in hits. Any-hit rate of the full collection: about 1.8%.

O=C(c1ccc(=O)[nH]n1)N1CCN(S(=O)(=O)c2ccc3ccccc3c2)CC1	Gli-Sufu antag 63 | Gli antag conf inactive | SufuKO cytotox inactive | Wnt3a cs inactive
COc1cc(NS(=O)(=O)c2ccc(C)cc2C)cc(OC)c1OC	none | Gli antag conf 50 | SufuKO cytotox inactive | Wnt3a cs inactive
O=C(C1CC(=O)N(c2ccc3c(c2)OCCO3)C1)N1CCN(Cc2ccccc2F)CC1 (stereo not drawn)	none
O=S1(=O)N[C@H](Cc2ccccc2)COc2cc(F)ccc21	none (no result: Gli-Sufu antag, NR2E3 ag-1, NR2E3 ag-2, 697 NFkB inh, Jurkat NFkB inh)
CCOC(=O)C(=O)NCC(c1cccs1)S(=O)(=O)c1ccc(Cl)cc1 (stereo not drawn)	none | Gli antag conf inactive | SufuKO cytotox inactive | Wnt3a cs inactive
CCOc1ccccc1CNS(=O)(=O)c1cnc[nH]1	none
O=C(COC(=O)/C=C/c1ccccc1)NC1CCCCCC1	none (no result: NR2E3 ag-1)
CCC(Oc1ccccc1F)C(=O)Nc1ccc2c(c1)n(C)c(=O)n2C (stereo not drawn)	none (no result: NR2E3 ag-1) | Gli antag conf inactive | SufuKO cytotox inactive | Wnt3a cs inactive
COc1ccc(C=NCCc2ccc(OC)c(OC)c2)cc1OC	none (no result: Gli-Sufu antag, NR2E3 ag-1, 697 NFkB inh, Jurkat NFkB inh)
CC1(C)CC(=O)C/C(=N/NC(=O)CCCOc2ccc(Cl)cc2Cl)C1	Gli-Sufu antag 99 | Gli antag conf inactive | SufuKO cytotox inactive | Wnt3a cs inactive
CCCNC(=O)COC(=O)c1cccnc1Nc1ccccc1F	none
CCCCc1c(-c2ccccc2OC)ncn1Cc1c(F)cccc1F	none (no result: Gli-Sufu antag, NR2E3 ag-1, NR2E3 ag-2, 697 NFkB inh, Jurkat NFkB inh)
COCCN(C(=O)CCC(=O)Nc1nccs1)C(C(=O)NCCC(C)C)c1ccc(OC)cc1 (stereo not drawn)	none
CCCCCCCCN1C(=O)[C@@H](CC(=O)NCc2ccc(C)o2)C[C@@]2(C(=O)OC)C1=C[C@H](C1CCCC1)O[C@@H]2C	none (no result: Gli-Sufu antag, NR2E3 ag-1, NR2E3 ag-2, 697 NFkB inh, Jurkat NFkB inh)
Cc1cc(Br)c2nc(-c3cccc(Br)c3)c(Cc3cccc(Cl)c3)n2c1	none (no result: Gli-Sufu antag, NR2E3 ag-1, NR2E3 ag-2, 697 NFkB inh, Jurkat NFkB inh)
CCn1c(C)c(C(C)=O)c(N2CCN(C(c3ccccc3)c3ccccc3)CC2)nc1=S	none
COc1ccc(N2CC(C(=O)NCc3nnnn3-c3ccc(C)c(C)c3)CC2=O)cc1 (stereo not drawn)	none | Gli antag conf inactive | SufuKO cytotox inactive | Wnt3a cs inactive
Nc1ncc(Br)cc1S(=O)(=O)NCCc1ccccc1	none
Cc1cccc(OCCn2cc(/C=N/NC(=O)c3ccncc3)c3ccccc32)c1	Gli-Sufu antag 96 | Gli antag conf inactive | SufuKO cytotox 29 | Wnt3a cs inactive
O=C(CCCOc1ccc(Cl)cc1Cl)N/N=C/c1ccc(Cl)cc1	none
O=C(Nc1nc(-c2cc3ccccc3o2)cs1)c1ccc(S(=O)(=O)N2CCCC2)cc1	none | Gli antag conf 58.6 | SufuKO cytotox 29.6 | Wnt3a cs inactive
C=CCNc1nc2c(c(=O)n(C)c(=O)n2C)n1Cc1ccc(F)cc1	none | Gli antag conf 55 | SufuKO cytotox inactive | Wnt3a cs 26
CC(=O)Nc1ccc(C(=O)NC2CCCC2)cc1	none
O=C(CN1C(=O)c2cccnc2Oc2ccc(Cl)cc21)NC1CCCC1	none
COC(=O)Cc1nnn2c1CC(OC)c1cc(Br)ccc1-2 (stereo not drawn)	none (no result: Gli-Sufu antag, NR2E3 ag-1, NR2E3 ag-2, 697 NFkB inh, Jurkat NFkB inh)
O=C(O)Cn1nnnc1SCC(=O)Nc1ccccc1F	Gli-Sufu antag 57 | Gli antag conf inactive | SufuKO cytotox inactive | Wnt3a cs inactive
CS(=O)(=O)N(CC(=O)Nc1ccccc1Sc1ccccc1)c1ccc(F)cc1	Gli-Sufu antag 65 | Gli antag conf inactive | SufuKO cytotox inactive | Wnt3a cs inactive
CC#CC[N+](C)(C)CCCCCCCCCCCC	Gli-Sufu antag 88 | Gli antag conf 89 | SufuKO cytotox 31 | Wnt3a cs inactive
CCn1nc(C(=O)OCC(=O)c2cc(C)n(Cc3cccs3)c2C)c2ccccc2c1=O	none
O=C(Cc1ccc(F)cc1)NCCS(=O)(=O)N1CCN(c2ccccc2)CC1	Gli-Sufu antag 97 | Gli antag conf inactive | SufuKO cytotox inactive | Wnt3a cs inactive
Cc1ccc(S(=O)(=O)N2CCN(C(=O)c3ccc(S(=O)(=O)N4CCCC4)cc3)CC2)cc1	Gli-Sufu antag 57.2 | Gli antag conf inactive | SufuKO cytotox inactive | Wnt3a cs inactive
O=C(c1cc(COc2cccc(C(F)(F)F)c2)on1)N1CCC(c2ccccc2)CC1	none
COc1ccc(NC(=O)C2Cc3c(-c4ccc(NC(C)=O)cc4)ccnc3O2)cc1OC (stereo not drawn)	none (no result: Gli-Sufu antag, NR2E3 ag-1, 697 NFkB inh, Jurkat NFkB inh)
Cc1c(C(=O)N2CCCCCC2)c(S(=O)(=O)Nc2ccccc2F)c(C)n1C	none | Gli antag conf inactive | SufuKO cytotox inactive | Wnt3a cs inactive
CC12CCC(=O)N1C(C(=O)Nc1ccc(Cl)c(S(=O)(=O)N3CCCCC3)c1)CS2 (stereo not drawn)	none
O=S(=O)(NCc1ccc(Cl)cc1)c1ccc(Br)cc1C1CC[C@@H](O)C1 (stereo partly drawn)	none (no result: Gli-Sufu antag, NR2E3 ag-1, NR2E3 ag-2, 697 NFkB inh, Jurkat NFkB inh)
O=C(NCCc1ccc(F)cc1)c1cc(=O)c2ccccc2o1	none
CCOC(=O)C(NCc1ccccn1)(NC(=O)c1cccnc1)C(F)(F)F (stereo not drawn)	Gli-Sufu antag 96 | Gli antag conf inactive | SufuKO cytotox inactive | Wnt3a cs inactive
COc1ccc(S(=O)(=O)N2CCCC(C(=O)N3CCOCC3)C2)cc1C (stereo not drawn)	Gli-Sufu antag 99 | Gli antag conf inactive | SufuKO cytotox inactive | Wnt3a cs inactive
COc1cc2c(cc1OC)C(C(=O)Nc1ccccc1N1CCN(C)CC1)C1c3ccccc3CCN1C2=O (stereo not drawn)	Gli-Sufu antag 56 | Gli antag conf inactive | SufuKO cytotox inactive | Wnt3a cs inactive
CC(C)C[C@H]1COc2cc(N3CCCC3)ccc2S(=O)(=O)N1	none (no result: Gli-Sufu antag, NR2E3 ag-1, NR2E3 ag-2, 697 NFkB inh, Jurkat NFkB inh)
CCCCNc1ccc2c(c1)OC[C@@H](CC(C)C)NS2(=O)=O	none (no result: Gli-Sufu antag, NR2E3 ag-1, NR2E3 ag-2, 697 NFkB inh, Jurkat NFkB inh)
CCc1noc(C)c1C(=O)OCC(=O)c1ccccc1OC	none

High-throughput results (PubChem)
